Bioassay records: PubChem BioAssay, several laboratories
A selection: hits, their analogues and other compounds. The true share with any hit is near 3.3%.
ABCB6 inh MLPCN: blocks the human ABCB6 transporter | fluorescence ratio to DMSO, % at 10 µM | K562-ABCB6 porphyrin accumulation, flow cytometry, 1 h; hits give low values | Q9NP58 | AID 602162 | 360,000 tested, 0.19% active;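 active means fluorescence ratio to DMSO below 75%, the collection mean minus 3 SD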;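 further: signal is porphyrin accumulated inside mitochondria; 100% equals median channel fluorescence of DMSO control wells; lower ratio means ABCB6 inhibition with less porphyrin fluorescence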
Target sequence (Q9NP58 whole entry, looked up): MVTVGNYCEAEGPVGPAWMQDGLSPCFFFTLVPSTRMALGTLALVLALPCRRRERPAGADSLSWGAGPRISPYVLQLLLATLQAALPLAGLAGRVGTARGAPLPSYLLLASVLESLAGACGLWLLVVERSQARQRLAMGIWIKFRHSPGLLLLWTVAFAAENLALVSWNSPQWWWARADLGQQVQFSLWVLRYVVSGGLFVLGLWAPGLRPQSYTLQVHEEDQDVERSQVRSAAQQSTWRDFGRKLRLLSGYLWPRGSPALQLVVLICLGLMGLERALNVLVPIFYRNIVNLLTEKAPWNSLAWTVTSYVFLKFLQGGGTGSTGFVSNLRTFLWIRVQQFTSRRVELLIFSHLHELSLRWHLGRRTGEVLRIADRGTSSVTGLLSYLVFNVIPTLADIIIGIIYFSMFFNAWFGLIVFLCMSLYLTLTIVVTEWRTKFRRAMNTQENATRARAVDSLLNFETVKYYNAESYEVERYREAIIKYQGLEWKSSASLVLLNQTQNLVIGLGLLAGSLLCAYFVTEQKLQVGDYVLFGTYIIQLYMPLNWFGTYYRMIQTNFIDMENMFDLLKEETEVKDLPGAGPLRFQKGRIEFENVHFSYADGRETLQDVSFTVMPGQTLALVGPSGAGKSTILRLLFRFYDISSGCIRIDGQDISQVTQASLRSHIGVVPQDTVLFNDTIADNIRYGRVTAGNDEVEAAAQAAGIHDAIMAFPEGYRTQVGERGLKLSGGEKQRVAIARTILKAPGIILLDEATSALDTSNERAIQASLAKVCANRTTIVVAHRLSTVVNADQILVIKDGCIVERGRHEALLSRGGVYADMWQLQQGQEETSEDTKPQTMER
STAT3 activator: increases IL-6 driven STAT3 reporter signal. U3A cells, IL-6 STAT3-luciferase reporter, luminescence; 100% = signal with IL-6 EC80 alone. activation (% of control), % at 5.6 µM. 190,000 tested, 0.91% active. AID 871;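 active means activation above the screen-wide mean of compound activation plus 3 SD, cut at about 130% in these data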;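 further: 0% = background luminescence of wells with medium and substrate only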
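system = STAT3-luciferase reporter U3A cells | reagent = IL-6 stimulus at 33 ng/mL final | timing = 1 h compound pre-exposure, 6 h IL-6 stimulation, 37 °C | measured by = luminescence | evaluation = % activation versus median of IL-6-stimulated wells | control set = IL-6-only wells as 100% reference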
AHR activator: activators of human aryl hydrocarbon receptor. P35869. AHR-responsive luciferase reporter cells, luminescence. activation, % at 5 µM. 320,000 tested, 2.5% active. AID 2796; in the data active means activation above about 47%;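 further: 0% = vehicle wells and 100% = reference agonist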
GAA850 FXN act: frataxin GAA850 promoter activation | HEK293 lucGAA850 FXN promoter luciferase reporter, 24 h; percent of 10 µM SAHA response | activation, % at 6 µM | 360,000 tested, 0.56% active | AID 540364;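 active means activation above the average of all compounds screened plus 3 SD, cutoff fixed separately per campaign, cut at about 7.5% in these data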;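 further: 0% = DMSO wells and 100% = 10 µM SAHA wells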
AHR act cf: confirmation of human aryl hydrocarbon receptor activators. activation, % at 9 µM. shares compounds with AHR activator. 2,300 tested, 87% active. human cells, AHR-responsive luciferase reporter, luminescence. AID 2845; in the data active means activation above about 49%;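 further: HepG2 hepatoma cells carrying a DRE-driven firefly luciferase reporter; 0% = vehicle wells and 100% = reference agonist wells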
PXR counter: counter-screen for AHR activators: human PXR activators. shares compounds with AHR activator. cell-based PXR reporter, luciferase luminescence. activation, % at 11.6 µM. 2,300 tested, 88% active. AID 434939; in the data active means activation above about 11%;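 further: human hepatoma DPX-2 cells expressing full-length human PXR; 0% = DMSO and 100% = reference agonist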
* hit, by the source's call; · = no result given.

SMILES	ABCB6 inh MLPCN	STAT3 activator	AHR activator	GAA850 FXN act	AHR act cf	PXR counter
COc1cc(N)c(Cl)cc1NC(=O)c1ccccc1	101	98	94*	-2	117*	15*
Cc1cccc(NC(=O)c2cnc3sccn3c2=O)n1	99	96	168*	3	135*	14*
c1ccc(-c2cc3cc4c(cc3cn2)OCO4)cc1	95	·	123*	2	67*	90*
S=C(N/N=C/c1ccccc1Cl)Nc1cccc(Cl)c1Cl	96	·	118*	-2	103*	30*
N#CC1C(C#N)N2CCCN2C1c1ccc(Br)cc1 (stereo not drawn)	100	·	27	1	·	·
O=c1cc(CN2CCCCC2)c2ccccc2o1	96	·	·	·	·	·
C=CCNC(=O)CSc1nnc(C(CC)N(C)C)n1C1CCCCC1 (stereo not drawn)	97	·	2	0	·	·
CCOC(=O)Cn1c(CN(Cc2ccccc2)Cc2ccccc2)nc2c1c(=O)n(C)c(=O)n2C	95	91	0	-3	·	·
COc1ccc(O)c(-c2cc(-c3ccccc3Cl)[nH]n2)c1	98	·	124*	4	273*	22*
Cc1c2ccccc2cc(Cc2ccccc2)[n+]1C	96	·	15	1	·	·
O=c1[nH]c(Sc2ccc([N+](=O)[O-])cc2[N+](=O)[O-])nc2ccccc12	94	·	88*	4	41	26*
COc1nc(Nc2ccc3c(c2)OCO3)nc(OC)n1	100	·	119*	3	109*	18*
CC(NC(=O)c1c(F)cccc1Cl)c1ccc(-n2ccnc2)cc1 (stereo not drawn)	97	·	127*	3	64*	19*
O=C(Nc1nc(-c2cccs2)cs1)c1ccc(Cl)cc1	97	92	129*	0	123*	36*
CCOc1ccccc1CNCCOC	104	100	2	2	·	·
Cc1ccc(Nc2nc3c([nH]2)c(=O)n(C)c(=O)n3C)cc1	97	96	34	-1	·	·
CC(C)(C=O)C1=CC(=O)c2ccccc2C1=O	100	139*	83*	0	112*	26*
CC(NC(=O)CCNC(=O)c1ccccc1Cl)c1ccc(-n2ccnc2)cc1 (stereo not drawn)	91	·	11	-1	·	·
c1ccc(Cn2c(SCc3nc4ccccc4s3)nnc2-c2ccco2)cc1	105	130	24	2	·	·
C#CCOCCOCCOCCNc1nc(N2CCN(C(=O)[C@H]([C@@H](C)CC)n3cc([C@@H](N)Cc4ccc(O)cc4)nn3)CC2)nc(N2CCN(C(=O)[C@H](CCCCN)n3cc([C@@H](N)CO)nn3)CC2)n1	·	·	1	·	·	·
O=C(Nc1nc2c(F)cccc2s1)c1ccco1	98	·	121*	-2	72*	49*
Oc1oc(-c2ccccc2)nc1/C=N/c1nccs1	103	84	100*	2	78*	·
C(=C\c1nc(N2CCCC2)c2ccccc2n1)/c1ccccc1	98	99	162*	6	145*	45*
COc1cccc(/C=C/c2nc3c(cnn3-c3ccccc3)c(=O)[nH]2)c1	99	118	32	1	·	·
CCn1c2ccccc2c2cc(NC(=O)c3cccc([N+](=O)[O-])c3C)ccc21	99	108	113*	1	87*	55*
SMILES	ABCB6 inh MLPCN	STAT3 activator	AHR activator	GAA850 FXN act	AHR act cf	PXR counter
Cc1occc1C(=O)Nc1ccc2c(c1)OCO2	93	90	125*	1	51*	47*
Clc1ccc(-n2nnc(-c3nccs3)n2)cc1Cl	99	·	116*	5	84*	33*
O=C(Nc1ccc(Br)cn1)c1cccc(C(=O)Nc2ccc(Br)cn2)c1	105	·	14	3	·	·
COc1ccc(Nc2ncnc3ccc(Br)cc23)cc1OC	96	·	86*	-9	72*	18*
CCOc1cccc(/C=C/c2ccc3cccc(O)c3n2)c1O	94	·	96*	3	109*	8
Nc1nc(=S)c2ncn(C3OC(CO)CC3O)c2[nH]1 (stereo not drawn)	90	·	·	1	·	·
CCn1c(CNc2ccc(C(=O)O)cc2)nc2ccccc21	102	97	5	2	·	·
COc1ccccc1NC(=O)C1CCCN(c2cnccn2)C1 (stereo not drawn)	112	·	96*	0	80*	24*
CC(=O)/C(=N/Nc1ccc(Br)cc1)Sc1cccc2cccnc12	94	98	125*	3	116*	180*
CCC1CCCN1Cn1cnc2c([nH]c3ccccc32)c1=O (stereo not drawn)	89	99	84*	0	78*	54*
ON=C1c2ccccc2-c2ccc(Br)cc21	95	·	·	1	·	·
C=CCn1c(SCC(=O)N2CCCC2)nc2c([nH]c3ccccc32)c1=O	98	·	86*	1	98*	125*
CC(C)Nc1ncnc2c1cnn2-c1ccccc1	101	81	-1	3	·	·
CSc1ccc(NC(=O)C2(C)CCN2C(=O)c2ccccc2CCc2ccccc2)cc1 (stereo not drawn)	92	·	·	-3	·	·
O=c1c2ccccc2nc2c3ccccc3c(NCc3ccccn3)nn12	94	95	119*	1	113*	128*
N#C/C(=C/c1ccccc1)c1nn(CCO)c(N)c1C#N	105	109	120*	2	91*	·
CCOc1ccc(C(C)=O)cc1COc1ccc(-n2cnnn2)cc1	94	98	-5	1	·	·
O=C(C1=C(O)C(=O)N(CC2CCCO2)C1c1ccccc1F)c1ccco1 (stereo not drawn)	98	·	2	1	·	·
O=C(O)CCCn1cc(NC(=O)c2sc3ccccc3c2Cl)cn1	100	·	-4	-2	·	·
Cc1ccc(-c2noc(-c3ccccc3Br)n2)cc1	92	123	126*	1	120*	18*
Cc1c(NC(=O)c2ccco2)cccc1-c1nc2cccnc2s1	96	116	109*	0	90*	14*
CCN(CC)CCNc1ccc(C)c2sc3ccc(O)cc3c(=O)c12	198	·	·	-3	·	·
Cc1ccc2[nH]c(=O)c(-c3nc4cc(C)ccn4c3NCc3ccco3)cc2c1	106	110	88*	2	75*	39*
CCc1ccc(-c2cc(C)no2)cc1S(=O)(=O)N1CCN(C(=O)c2ccco2)CC1	96	·	3	1	·	·
Nc1ccccc1Nc1nc2ccccc2[nH]1	101	·	95*	-1	2	9
Cn1cc(/C=C(\NC(=O)c2ccccc2)C(=O)N2CCOCC2)c2ccccc21	93	·	85*	-1	33	87*
CCOC(=O)N1CCN(C(=O)c2ccc3nc4ccc(Cl)cc4c(=O)n3c2)CC1	92	97	5	0	·	·
Cn1c(-c2ccccc2Br)n[nH]c1=S	93	98	-1	0	·	·
